# Source: ChEMBL document CHEMBL3108698, “Targeting low-druggability bromodomains: fragment based screening and inhibitor design against the BAZ2B bromodomain” (J Med Chem, 2013)
# Legend:
# [1] = biological target: Bromodomain adjacent to zinc finger domain protein 2B (Homo sapiens) (UniProt Q9UIF8); experiment: Displacement of biotinylated H3Kac14 peptide from His6-tagged human BAZ2B expressed in Escherichia coli BL21(DE3) at 200 uM after 30 mins by AlphaLISA assay relative to control
# [2] = biological target: CREB-binding protein (Homo sapiens) (UniProt Q92793); experiment: Binding affinity to CREBBP (unknown origin) assessed as change in melting temperature at 100 uM by differential scanning fluorimetric analysis
# Procedure, shortened: (§1)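 SYPRO Orange (1:1000) thermal shift with 2 μM bromodomain and 100 μM compound (final), 0.1% DMSO final, in 10 mM HEPES, 500 mM NaCl, 5% glycerol, 0.5 mM TCEP. Tm taken as the minimum of the negative first derivative of the melt curve. Run in triplicate; averages reported.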
# [3] = biological target: Bromodomain-containing protein 2 (Homo sapiens) (UniProt P25440); experiment: Binding affinity to BRD2 bromodomain-2 (unknown origin) assessed as change in melting temperature at 100 uM by differential scanning fluorimetric analysis; procedure, shortened: as §1
# [4] = biological target: Bromodomain-containing protein 2 (Homo sapiens) (UniProt P25440); experiment: Binding affinity to BRD2 bromodomain-1 (unknown origin) assessed as change in melting temperature at 100 uM by differential scanning fluorimetric analysis; procedure, shortened: as §1
# Bromodomain adjacent to zinc finger domain protein 2B (Homo sapiens), sequence (Q9UIF8 whole entry, the tested form may be a part): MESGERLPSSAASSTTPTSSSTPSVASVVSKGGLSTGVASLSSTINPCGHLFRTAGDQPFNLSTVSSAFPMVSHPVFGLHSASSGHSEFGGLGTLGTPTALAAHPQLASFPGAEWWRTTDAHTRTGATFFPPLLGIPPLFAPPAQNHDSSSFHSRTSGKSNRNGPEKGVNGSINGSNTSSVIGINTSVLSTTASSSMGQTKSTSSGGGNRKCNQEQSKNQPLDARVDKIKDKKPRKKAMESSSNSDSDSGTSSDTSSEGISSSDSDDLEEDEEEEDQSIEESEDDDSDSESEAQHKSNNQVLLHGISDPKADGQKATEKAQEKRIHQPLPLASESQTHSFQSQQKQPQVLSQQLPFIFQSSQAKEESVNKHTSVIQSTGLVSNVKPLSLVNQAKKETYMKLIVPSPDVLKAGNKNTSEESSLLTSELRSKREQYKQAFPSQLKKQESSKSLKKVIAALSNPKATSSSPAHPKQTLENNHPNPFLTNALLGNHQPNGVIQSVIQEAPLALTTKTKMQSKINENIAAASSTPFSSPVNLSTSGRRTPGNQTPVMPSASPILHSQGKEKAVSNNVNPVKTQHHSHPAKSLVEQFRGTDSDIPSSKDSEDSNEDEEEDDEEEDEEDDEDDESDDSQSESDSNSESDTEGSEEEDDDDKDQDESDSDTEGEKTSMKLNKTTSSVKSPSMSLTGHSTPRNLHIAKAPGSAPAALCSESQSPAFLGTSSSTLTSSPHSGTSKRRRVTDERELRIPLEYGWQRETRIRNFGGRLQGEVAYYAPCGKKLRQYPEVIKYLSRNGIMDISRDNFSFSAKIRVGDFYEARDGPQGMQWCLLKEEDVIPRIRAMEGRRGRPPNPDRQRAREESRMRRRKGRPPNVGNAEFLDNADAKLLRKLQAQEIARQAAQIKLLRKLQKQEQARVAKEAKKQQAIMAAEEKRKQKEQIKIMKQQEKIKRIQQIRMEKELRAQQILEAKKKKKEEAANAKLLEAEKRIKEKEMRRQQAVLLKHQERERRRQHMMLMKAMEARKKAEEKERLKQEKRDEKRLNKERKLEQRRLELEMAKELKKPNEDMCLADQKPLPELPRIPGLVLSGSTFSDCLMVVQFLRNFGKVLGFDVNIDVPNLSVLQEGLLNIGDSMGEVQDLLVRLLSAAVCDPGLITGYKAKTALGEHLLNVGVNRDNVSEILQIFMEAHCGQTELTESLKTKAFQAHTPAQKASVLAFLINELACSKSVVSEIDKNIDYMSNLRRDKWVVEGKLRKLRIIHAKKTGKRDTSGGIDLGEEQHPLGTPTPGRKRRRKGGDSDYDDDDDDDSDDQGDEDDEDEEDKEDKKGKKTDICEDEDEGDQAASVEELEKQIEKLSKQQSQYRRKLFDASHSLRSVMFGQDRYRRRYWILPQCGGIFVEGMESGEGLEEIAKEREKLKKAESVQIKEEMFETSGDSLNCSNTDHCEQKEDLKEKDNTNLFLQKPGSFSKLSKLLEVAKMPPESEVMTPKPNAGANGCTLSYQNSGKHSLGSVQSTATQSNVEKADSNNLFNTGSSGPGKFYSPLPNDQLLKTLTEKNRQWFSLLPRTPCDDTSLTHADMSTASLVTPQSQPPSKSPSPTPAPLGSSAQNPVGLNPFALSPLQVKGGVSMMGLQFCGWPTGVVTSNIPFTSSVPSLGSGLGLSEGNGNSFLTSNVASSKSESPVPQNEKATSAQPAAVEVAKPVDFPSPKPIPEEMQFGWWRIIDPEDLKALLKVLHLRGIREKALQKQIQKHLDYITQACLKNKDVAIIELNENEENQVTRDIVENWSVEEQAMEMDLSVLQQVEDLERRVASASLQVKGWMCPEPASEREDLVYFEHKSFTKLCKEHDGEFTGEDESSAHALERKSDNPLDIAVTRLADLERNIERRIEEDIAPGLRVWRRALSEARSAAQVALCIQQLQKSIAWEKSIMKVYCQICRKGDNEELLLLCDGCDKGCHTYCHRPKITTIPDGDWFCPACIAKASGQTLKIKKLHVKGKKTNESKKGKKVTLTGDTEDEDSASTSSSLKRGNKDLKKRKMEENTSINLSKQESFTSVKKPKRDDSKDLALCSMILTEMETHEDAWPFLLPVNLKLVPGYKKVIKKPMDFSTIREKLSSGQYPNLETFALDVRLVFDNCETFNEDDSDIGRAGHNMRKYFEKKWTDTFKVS
# Bromodomain-containing protein 2 (Homo sapiens), sequence (P25440 whole entry, looked up): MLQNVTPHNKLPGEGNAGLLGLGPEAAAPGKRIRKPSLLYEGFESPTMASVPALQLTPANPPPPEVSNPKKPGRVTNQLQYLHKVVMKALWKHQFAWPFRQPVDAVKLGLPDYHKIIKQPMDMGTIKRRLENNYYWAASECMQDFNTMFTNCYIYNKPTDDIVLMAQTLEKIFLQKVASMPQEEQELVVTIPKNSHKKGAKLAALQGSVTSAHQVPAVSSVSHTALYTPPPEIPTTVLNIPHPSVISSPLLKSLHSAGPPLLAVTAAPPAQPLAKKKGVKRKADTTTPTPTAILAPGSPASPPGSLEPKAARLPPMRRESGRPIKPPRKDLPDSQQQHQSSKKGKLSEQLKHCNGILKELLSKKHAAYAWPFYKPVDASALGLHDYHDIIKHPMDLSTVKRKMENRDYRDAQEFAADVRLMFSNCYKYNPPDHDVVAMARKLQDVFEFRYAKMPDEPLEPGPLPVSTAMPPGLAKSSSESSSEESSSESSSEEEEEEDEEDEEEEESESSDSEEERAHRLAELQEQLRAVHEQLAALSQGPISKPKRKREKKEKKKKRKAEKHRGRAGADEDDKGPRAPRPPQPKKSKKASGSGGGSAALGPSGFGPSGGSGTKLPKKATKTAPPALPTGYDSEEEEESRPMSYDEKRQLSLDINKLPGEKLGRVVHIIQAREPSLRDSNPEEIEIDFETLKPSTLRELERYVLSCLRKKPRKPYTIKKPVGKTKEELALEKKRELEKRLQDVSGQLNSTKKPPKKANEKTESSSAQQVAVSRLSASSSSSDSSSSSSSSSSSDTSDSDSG
smiles,measurement,setting,value
CC(=O)N1CCc2[nH]c3ccc(-c4cccnc4)cc3c2C1,inhibition,[1],55%
CC(=O)N1CCc2c(c3cc(Br)ccc3n2S(=O)(=O)c2ccc(C)cc2)C1,inhibition,[1],60%
CNC(=O)N1CCc2[nH]c3ccc(Cl)cc3c2C1,ΔTm,[2],2.1 °C
same,ΔTm,[3],-0.2 °C
same,ΔTm,[4],-0.6 °C
CC(=O)N1CCc2[nH]c3ccc(Br)cc3c2C1,ΔTm,[2],8.1 °C
same,ΔTm,[3],3.5 °C
same,ΔTm,[4],7.3 °C
CC(=O)N1CCc2[nH]c3ccc(C(=O)O)cc3c2C1,inhibition,[1],48%
CC(=O)N1CCc2[nH]c3ccc(N(C)C(C)=O)cc3c2C1,inhibition,[1],65%
CC(=O)N1CCc2[nH]c3c(O)ccc(Cl)c3c2C1,inhibition,[1],52%
CC(=O)N1CCc2[nH]c3ccc(Oc4ccccc4)cc3c2C1,inhibition,[1],65%
CC(=O)N1CCc2c(c3cccc4c3n2C(=O)CN4C)C1,inhibition,[1],63%
CC(=O)N1CCc2c(c3cc(Br)ccc3n2C(=O)OC(C)(C)C)C1,inhibition,[1],38%
CC(=O)N1CCc2c(c3cccc4c3n2CCS4)C1,inhibition,[1],70%
